SMILES strings stand for the structures. About 5,400 (1.5%) of roughly 360,000 compounds were called active.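 How the source made its calls: active means inhibition above a per-plate cutoff, the mean inhibition of test compounds on that plate plus 3 SD (cut at about 49% in these data); inactive means the rest.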 The full list was thinned out, with actives kept by preference.

Sequence of Trace amine-associated receptor 1 (Homo sapiens) (Q96RJ0 whole entry, looked up): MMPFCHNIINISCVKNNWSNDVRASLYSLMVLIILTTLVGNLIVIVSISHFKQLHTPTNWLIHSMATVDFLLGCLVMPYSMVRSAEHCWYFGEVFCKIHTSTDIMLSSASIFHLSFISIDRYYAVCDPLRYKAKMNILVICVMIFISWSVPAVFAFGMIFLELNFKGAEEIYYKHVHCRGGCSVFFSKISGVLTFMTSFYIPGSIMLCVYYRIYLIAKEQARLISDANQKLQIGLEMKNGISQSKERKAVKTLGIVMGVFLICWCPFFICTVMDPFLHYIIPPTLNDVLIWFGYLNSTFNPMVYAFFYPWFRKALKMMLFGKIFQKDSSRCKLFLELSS

The test deals with Trace amine-associated receptor 1 (Homo sapiens) (UniProt Q96RJ0). Put plainly: human TAAR1 antagonists, primary screen, Fluo-8 calcium fluorescence, CHO RD-HGA16 cells (AID 624466).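 Further: 0% = DMSO plus EC80 beta-PEA response and 100% = DMSO alone without agonist.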 To be noted: CHO RD-HGA16 TAAR1, Fluo-8 calcium fluorescence, antagonist; at 3 µM; hits give high values. The method in brief:
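Test system: CHO RD-HGA16 cells bearing hTAAR1 | Reagent: β-PEA, EC80 | Compound dosing: 3 µM, single point | Schedule: Dye loading 75 min at 37 °C, then 30 min room temperature | Signal: Calcium fluorescence with Fluo-8 | Evaluation: Percent inhibition of PEA-evoked calcium signal, max/basal emission ratio | Control set: DMSO-only wells and EC80 β-PEA-stimulated wells | Repeats: Singlicate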
For the compound `CSc1ccc(/C=N/NC(=O)c2cccc(Cl)c2)cc1`, the inhibition was 8.63% (inactive).
The value for `CCOc1cc(N2CCOCC2)c(OCC)cc1NC(=O)C1=NN(c2cccc(C)c2)C(=O)CC1` was 44.9% (inactive).
With `O=C(O)C1C2C=CC(O2)C1C(=O)Nc1ccccn1` (stereo unspecified), the inhibition is 13.6% (inactive).
As to `C[C@@H]1CN([C@H](C)CO)C(=O)CCCn2cc(nn2)CO[C@H]1CN(C)C(=O)Nc1ccc(N2CCCCC2)cc1`, the inhibition was -12.4% (inactive).
On to `CCCN1C(=O)c2[nH]nc(-c3ccccc3)c2C1c1ccccc1` (stereo unspecified), for which the inhibition is -18.5% (inactive).
For `COC(=O)[C@]12C[C@H](CC(=O)NCc3ccccc3)C(=O)N(CCC3=CCCCC3)C1=C[C@H](C(C)(C)C)O[C@@H]2C`, the inhibition was -44.8% (inactive).
In the case of `CSCCC(C(=O)NC(C)(C)C)n1c(-c2ccccc2)nc2ccccc21` (stereo unspecified), the inhibition is -24.9% (inactive).
On to `COc1cc(C#Cc2ccc3cc(CCCO)oc(=O)c3c2)cc(OC)c1`, for which the inhibition is 26.9% (inactive).
Take `CC(=NNC(N)=O)c1ccc(Cl)c(-n2cccc2)c1`: the inhibition was -7.84% (inactive).
As for `CCc1ccc2oc(-c3ccc(N)cc3)nc2c1`, the inhibition was 8.65% (inactive).
Regarding `Cc1ccccc1N/C(SCc1ccc(Cl)cc1)=C(/C#N)C(N)=O`, the inhibition was -9.21% (inactive).
For `CCOC(=O)C1C(c2ccc(O)cc2)NC(=O)NC1(O)C(F)(F)F` (stereo unspecified), the inhibition is -14.2% (inactive).
On to `CCOc1ccccc1C(=O)N1CCC[C@@H]1C(=O)N1CCC[C@H]1C(=O)NCc1ccccc1`, for which the inhibition was -5.66% (inactive).
In the case of `Cc1ncc([N+](=O)[O-])n1CCOC(=O)c1ccc(Br)cc1`, the inhibition is 11.2% (inactive).
In the case of `CCCCCc1c(Cc2ccccc2)ncn1CCc1ccccc1OC` it was 66.2% (active); in that of `CC(C)(C)S(=O)N1Cc2cc(C(=O)NCCCN3CCOCC3)nc(-c3cccc(-c4cc5ccccc5o4)c3)c2[C@H]1CCO` (stereo partly specified), 8.67% (inactive).
Turning to `COc1ccc(CCNC(=O)c2ccc(CS(=O)(=O)c3ccc(Br)cc3)o2)cc1OC`, the inhibition was 77.3% (active).
The value for `COCc1cc(=O)[nH]c(SC)n1` was -6.85% (inactive); that for `CCOc1ccc(NC(=O)CN(C)C(=O)c2c(C)noc2C)cc1OCC` was -17.5% (inactive).
For the compound `O=C(COC(=O)CCc1nc2ccccc2c(=O)[nH]1)Nc1ccc(N2CCOCC2)cc1`, the inhibition was 0.61% (inactive).
Take `COc1ccc(CCNC(=O)C2CCCN(S(=O)(=O)c3ccc(OC)cc3)C2)cc1` (stereo unspecified): the inhibition is 5.88% (inactive).
Regarding `COC(=O)[C@]12C[C@H](CC(=O)N3CCN(C(=O)C4CC4)CC3)C(=O)N(Cc3ccc4c(c3)OCO4)C1=C[C@H](C(C)(C)C)O[C@@H]2C`, the inhibition was 1.35% (inactive).
With `CCOc1ccc(-c2cc(C(=O)N/N=C/c3ccc(O)cc3)c3ccccc3n2)cc1`, the inhibition is 0.39% (inactive).
The value for `Cc1ccc(NC(=O)c2ccc(CSc3ncnc4nc[nH]c34)cc2)c(C)c1` was 56.7% (active).
As to `Cc1ccc(S(=O)(=O)CC(=O)NC(C)c2ccccc2)cc1` (stereo unspecified), the inhibition was -14.5% (inactive).
In the case of `O=C(COC(=O)c1ncc(Cl)c(Cl)c1Cl)NC1CCS(=O)(=O)C1` (stereo unspecified) it was -31.4% (inactive).
In the case of `O=C1NC[C@H](Cc2ccc(O)cc2)N(C[C@H]2CCCN2C[C@H](Cc2ccccc2)N2C[C@H](Cc3ccccc3)N(CCc3ccccc3)C(=O)C2=O)C1=O` it was -19.2% (inactive).
As for `COc1cccc(-c2nc3nc(C)cc(C)n3c2NC2CCCCC2)c1`, the inhibition is -7.98% (inactive).
Turning to `COc1ccc(Nc2ncc(F)c(N3CCOCC3)n2)cc1`, the inhibition is 7.62% (inactive).
The value for `Nc1ncnc2c1ncn2[C@@H]1O[C@H](C(=O)N[C@@H](CCc2ccccc2)C(=O)NCC(=O)N2CCOCC2)[C@@H](O)[C@H]1O` was 8.4% (inactive); that for `O=C(/C=C/c1ccco1)Nc1ccc(Oc2ccccc2)cc1` was 52.3% (active).
On to `Clc1ccccc1Nc1nc(NCc2cccs2)nc2ccsc12`, for which the inhibition was 7.32% (inactive).
Regarding `O=C(Nc1ccc(Cl)cc1)c1cccc(OC(=S)N2CCOCC2)c1`, the inhibition was -20.4% (inactive).
For `Cc1noc(C)c1S(=O)(=O)N(CC(=O)Nc1ccc2c(c1)OCCO2)c1ccc(C(C)C)cc1`, the inhibition is 52.7% (active).
Turning to `O=C(COc1ccc(Cl)cc1)Nc1ccccc1CO`, the inhibition is 4.17% (inactive).
With `Cc1cc(SCC(=O)c2ccccc2)nc(SCC(=O)c2ccccc2)n1`, the inhibition was 51.6% (active).
As for `Cc1cccc(C(=O)NCC(=O)OCC(=O)N(C)CC(=O)Nc2ccccc2Cl)c1`, the inhibition was -23.2% (inactive).
In the case of `Brc1ccc(COCCc2cn(Cc3ccccc3)c3ccccc23)cc1` it was -22% (inactive); in that of `CN1CCN(C(=O)C2=C[C@H](c3ccc4c(c3)OCO4)C[C@H](OCc3ccc(CO)cc3)O2)CC1`, 18.1% (inactive).
On to `Nc1c(C(=O)c2cccs2)sc2nsc(SCCN3CCCCC3)c12`, for which the inhibition was 61.2% (active).
The value for `Cc1ccc(C)c(S(=O)(=O)N2CCN(CC(=O)Nc3ccc([N+](=O)[O-])cc3)CC2)c1` was 28.5% (inactive); that for `OC(CCl)CCl` was -9.09% (inactive).
The value for `COc1ccccc1N1CCN(C(=O)c2ccc(NC3=NC4CS(=O)(=O)CC4S3)cc2)CC1` (stereo unspecified) was -7.44% (inactive); that for `O=C(O)c1ccc(NC(=O)c2ccc(COc3ccc(Cl)cc3)o2)cc1` was 34.7% (inactive); that for `CCOc1cc(-c2nc3cc(C)ccn3c2NCC2CCCO2)ccc1O` (stereo unspecified) was 24.7% (inactive).
In the case of `Cc1nnc(SCC(=O)NC(=O)NC2CCCC2)n1N` it was -8.31% (inactive); in that of `COc1cccc(CC2(CO)CCN(Cc3cnc(-c4cccc(C)c4)nc3)CC2)c1`, 5.01% (inactive).
As for `Cc1ccccc1-n1nnc2c(=O)oc3ccccc3c21`, the inhibition was -7.09% (inactive).
`CC(Oc1ccc2ccccc2c1)C(=O)NNC(=S)NC(=O)c1ccco1` (stereo unspecified): the inhibition was 61.9% (active).
With `O=C1NC[C@H](CCCCN2C[C@H](Cc3ccc(O)cc3)N(CCc3ccccc3)C(=O)C2=O)N(CCc2ccccc2)C1=O`, the inhibition was 5.71% (inactive).
As to `COc1ccccc1NC(=O)COC(=O)c1ccccc1SCC(=O)N1CCCC1`, the inhibition is -8.15% (inactive).
Regarding `CCOc1ccc(Cn2nnc(C(=O)Nc3ccc(OC)cc3OC)c2N)cc1`, the inhibition was -4.89% (inactive).
The value for `CC(=O)Nc1ccc(NC(=O)COC(=O)C2CCC(C(C)(C)C)CC2)cc1` (stereo unspecified) was 65.2% (active); that for `Cc1nc2ccc(NC(=O)N3CCC(c4ccccc4)C3)cc2nc1C` (stereo unspecified) was -3.01% (inactive); that for `CCOC(=O)N1CCN(C(=O)C[C@@H]2C[C@@]3(C(=O)OC)CC(C)(C)CC=C3N(Cc3ccco3)C2=O)CC1` was -19% (inactive).
Take `CCOc1ccc(Nc2nc(Cl)nc(N3CCN(c4ccc(OC)cc4)CC3)n2)cc1`: the inhibition was 56.5% (active).
Turning to `CCCn1nc(NS(=O)(=O)c2ccc(F)cc2)c2cc3ccccc3nc21`, the inhibition is 9.03% (inactive).
`CCN(CC(=O)NCc1ccco1)S(=O)(=O)c1ccc(F)cc1`: the inhibition is -11.9% (inactive).
For `CCOC(=O)C1C(c2ccc(OC)c(OC)c2)c2c([nH][nH]c2=O)CC1(C)O` (stereo unspecified), the inhibition is 56.8% (active).
The value for `CCCCCCCCN1C(=O)[C@H](CC(=O)NCc2cccc3ccccc23)C[C@@]2(C(=O)OC)CCCCC=C12` was 2.1% (inactive); that for `Cc1ccc(C)c(-c2nnc(NC(=O)CS(=O)(=O)c3ccccc3)o2)c1` was -13.2% (inactive).
Turning to `CC(C)NC(=O)N1Cc2cc(C(=O)NCC(F)(F)F)nc(-c3cccc(-c4cc5ccccc5o4)c3)c2[C@@H]1CCO`, the inhibition is 51.9% (active).
For the compound `CS(=O)(=O)N1CCc2cc(C(=O)Nc3ccccc3)ccc21`, the inhibition was 9.11% (inactive).
The value for `Cn1nccc1C(=O)NC1CCCc2c1cnn2-c1ccc(F)cc1F` (stereo unspecified) was 4.98% (inactive); that for `Cc1onc(-c2ccccc2)c1-c1nnc(COC(=O)c2ccc(N(C)C)cc2)o1` was 73.5% (active); that for `COc1ccc(-c2ccc(CN3C(CC(C)C)C(=O)N(Cc4cn(CC5CCCCC5)nn4)CCS3(=O)=O)cc2)cc1` (stereo unspecified) was -8.03% (inactive).
In the case of `CCCCC(O)C1=C[N+](=O)CC=C1` (stereo unspecified) it was 0.52% (inactive); in that of `CC12CCC(=O)N1C(C(=O)NCCN1C(=O)S/C(=C\c3ccccc3F)C1=O)CS2` (stereo unspecified), -27.9% (inactive).
As for `O=C(Nc1ccccc1)N1CCN(C2c3ccccc3-c3ccccc32)CC1`, the inhibition is 3.75% (inactive).
In the case of `CSc1ccccc1C(=O)NCc1ccccc1` it was 3.42% (inactive); in that of `Nc1c(C(=O)Nc2ccc3c(c2)OCCO3)nnn1Cc1ccccc1`, 10.6% (inactive).
On to `CCC(=O)N1Cc2cc(C(=O)NCc3cccc(F)c3)nc(-c3cccc(C4=CCCC4)c3)c2[C@H]1CCO`, for which the inhibition was -2.34% (inactive).
With `COc1ccc2[nH]c(=O)c(CN(Cc3cccnc3)S(=O)(=O)c3ccccc3F)cc2c1`, the inhibition was 69.4% (active).
For the compound `CCc1ccc(NC(=O)C(=O)N/N=C(\C)CC(=O)NCCOC)cc1`, the inhibition is -6% (inactive).
`COc1ccc(C(=O)Nc2ccccc2C(=O)N/N=C/c2ccc(O)c(OC)c2)cc1`: the inhibition was 62.8% (active).
In the case of `Cc1cc(C)n2c(NCc3ccccc3)c(CC(C)C)nc2n1` it was -31.3% (inactive); in that of `C[n+]1ccc(/C=C/c2c[nH]c3ccccc23)cc1`, -4.64% (inactive); in that of `CCOC(=O)CCCNC(=O)COC(=O)c1cc(Br)c(Br)s1`, -4.99% (inactive).
In the case of `CCOc1ccccc1N1CN(Cc2ccccc2)CNC1=S` it was -9.06% (inactive); in that of `O=C(NCCN1CCOCC1)c1ccc(/C=C2\Sc3ccccc3N(Cc3ccc(F)cc3)C2=O)cc1`, 70.2% (active).
In the case of `CCOC(=O)C1=CN(Cc2ccc(Br)cc2)S(=O)(=O)N(C)C1C` (stereo unspecified) it was 17.8% (inactive); in that of `COc1ccc(SSc2ccc(OC)cc2C(=O)O)c(C(=O)O)c1`, -9.02% (inactive); in that of `CCOC(=O)c1cc(-c2ccc(Cl)s2)nc2c1c(C)nn2C`, 1.4% (inactive).
Turning to `Cc1ccc(-c2noc(CNC(=O)c3ccoc3C)n2)cc1`, the inhibition is -42.9% (inactive).
As to `Cc1cc(=O)[nH]c2nnnn12`, the inhibition was -7.21% (inactive).
In the case of `COc1ccc(NC(=O)c2oc3ccc(S(=O)(=O)N4CCOCC4)cc3c2C)cc1`, the inhibition was 57.4% (active).

The values above are taken from PubChem BioAssay AID624466 (The Scripps Research Institute Molecular Screening Center, 2012).
